Laboratory results published in ChEMBL document CHEMBL4834399, “Pharmacokinetics of Eleven Kratom Alkaloids Following an Oral Dose of Either Traditional or Commercial Kratom Products in Rats” (J Nat Prod, 2021).

Assays:
[1] = Stability of the compound in water-methanol mixture (1:1) assessed as drug recovery; type: physicochemical; settings: buffer
[2] = Stability of the compound in rat plasma assessed as drug recovery; type: ADME, cell-free
[3] = rat, in vivo, po, 5.73 mg/kg, 24 h
[4] = rat, in vivo, po, 9.6 mg/kg, 24 h
[5] = Tmax in Sprague-Dawley rat plasma at 5.73 mg/kg, po administered as LKT formulation measured for 24 hrs by UPLC-MS/MS analysis; type: ADME, organism-based
Outline: (§1)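 Jugular-cannulated male SD rats (225 ± 25 g, n = 4) were fasted 12–16 h and given one oral gavage of LKT (366 mg/kg) or OPMS liquid (0.8 mL/kg) in water at 4 mL/kg, with dosing normalized to MTG human equivalent dose. Plasma was sampled from predose to 24 h and measured by UPLC–MS/MS (LLOQ 1 ng/mL). Cmax and Tmax were read from the observed data; Cmax/dose was also reported. Mean ± SEM.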

[6] = AUC(0 to 24 hrs) in Sprague-Dawley rat plasma at 5.73 mg/kg, po administered as LKT formulation measured for 24 hrs by UPLC-MS/MS analysis; type: ADME, organism-based; parameters: route oral, time 24 hrs, dose 5.73 mg/kg
[7] = Dose normalized Cmax in rat plasma at 20 mg/kg, po administered as LKT formulation; type: ADME, organism-based; settings: in vivo
[8] = Cmax in Sprague-Dawley rat plasma at 9.6 mg/kg, po administered as OPMS liquid formulation measured for 24 hrs by UPLC-MS/MS analysis; type: ADME, organism-based; parameters: route oral, dose 9.6 mg/kg, time 24 hrs; outline: as §1
[9] = Dose normalized AUC in rat plasma at 20 mg/kg, po administered as LKT formulation; type: ADME, organism-based; settings: in vivo
[10] = AUC(0 to 24 hrs) in Sprague-Dawley rat plasma at 9.6 mg/kg, po administered as OPMS liquid formulation measured for 24 hrs by UPLC-MS/MS analysis; type: ADME, organism-based; parameters: route oral, time 24 hrs, dose 9.6 mg/kg
[11] = Dose normalized Cmax in Sprague-Dawley rat plasma at 9.6 mg/kg, po administered as OPMS liquid formulation measured for 24 hrs by UPLC-MS/MS analysis; type: ADME, organism-based; settings: in vivo; outline: as §1
[12] = Dose normalized AUC(0 to 24 hrs) in Sprague-Dawley rat plasma at 9.6 mg/kg, po administered as OPMS liquid formulation measured for 24 hrs by UPLC-MS/MS analysis; type: ADME, organism-based; settings: in vivo
[13] = target: Cytochrome P450 2D6 (Homo sapiens, UniProt P10635); test: Inhibition of CYP2D6 in human liver microsomes assessed as inhibition of dextromethorphan O-demethylation using dextromethorphan as substrate preincubated for 5 mins followed by NADPH addition by UPLC-MS/MS analysis; type: ADME
Cytochrome P450 2D6, sequence (P10635 whole entry): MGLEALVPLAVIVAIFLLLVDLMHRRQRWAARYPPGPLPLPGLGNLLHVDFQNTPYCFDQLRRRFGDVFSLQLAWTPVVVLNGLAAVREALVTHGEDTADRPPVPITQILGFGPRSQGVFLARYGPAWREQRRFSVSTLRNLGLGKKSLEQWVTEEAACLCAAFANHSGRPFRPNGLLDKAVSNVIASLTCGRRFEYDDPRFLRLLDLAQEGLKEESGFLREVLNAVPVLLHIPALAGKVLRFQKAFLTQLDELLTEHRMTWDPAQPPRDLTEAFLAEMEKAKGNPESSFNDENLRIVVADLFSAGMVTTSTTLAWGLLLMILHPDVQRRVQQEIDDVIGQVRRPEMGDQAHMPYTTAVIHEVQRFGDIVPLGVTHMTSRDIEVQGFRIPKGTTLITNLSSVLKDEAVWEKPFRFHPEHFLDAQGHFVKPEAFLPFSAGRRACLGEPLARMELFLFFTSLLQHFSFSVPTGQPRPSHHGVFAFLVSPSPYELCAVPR

[14] = Dose normalized Cmax in Sprague-Dawley rat plasma at 5.73 mg/kg, po administered as LKT formulation measured for 24 hrs by UPLC-MS/MS analysis; type: ADME, organism-based; settings: in vivo; outline: as §1
[15] = Tmax in Sprague-Dawley rat plasma at 9.6 mg/kg, po administered as OPMS liquid formulation measured for 24 hrs by UPLC-MS/MS analysis; type: ADME, organism-based; outline: as §1
[16] = Cmax in Sprague-Dawley rat plasma at 5.73 mg/kg, po administered as LKT formulation measured for 24 hrs by UPLC-MS/MS analysis; type: ADME, organism-based; parameters: route oral, dose 5.73 mg/kg, time 24 hrs; outline: as §1
[17] = Dose normalized AUC(0 to 24 hrs) in Sprague-Dawley rat plasma at 5.73 mg/kg, po administered as LKT formulation measured for 24 hrs by UPLC-MS/MS analysis; type: ADME, organism-based; settings: in vivo
[18] = Dose normalized AUC(0 to 24 hrs) in Sprague-Dawley rat plasma at 2.24 mg/kg, po administered as OPMS liquid formulation measured for 24 hrs by UPLC-MS/MS analysis; type: ADME, organism-based; settings: in vivo
[19] = AUC(0 to 24 hrs) in Sprague-Dawley rat plasma at 2.03 mg/kg, po administered as LKT formulation measured for 24 hrs by UPLC-MS/MS analysis; type: ADME, organism-based; parameters: route oral, time 24 hrs, dose 2.03 mg/kg
[20] = Dose normalized Cmax in Sprague-Dawley rat plasma at 2.03 mg/kg, po administered as LKT formulation measured for 24 hrs by UPLC-MS/MS analysis; type: ADME, organism-based; settings: in vivo; outline: as §1
[21] = Dose normalized Cmax in Sprague-Dawley rat plasma at 2.24 mg/kg, po administered as OPMS liquid formulation measured for 24 hrs by UPLC-MS/MS analysis; type: ADME, organism-based; settings: in vivo; outline: as §1
[22] = Cmax in Sprague-Dawley rat plasma at 2.24 mg/kg, po administered as OPMS liquid formulation measured for 24 hrs by UPLC-MS/MS analysis; type: ADME, organism-based; parameters: route oral, dose 2.24 mg/kg, time 24 hrs; outline: as §1
[23] = Tmax in Sprague-Dawley rat plasma at 2.03 mg/kg, po administered as LKT formulation measured for 24 hrs by UPLC-MS/MS analysis; type: ADME, organism-based; outline: as §1
[24] = Cmax in Sprague-Dawley rat plasma at 2.03 mg/kg, po administered as LKT formulation measured for 24 hrs by UPLC-MS/MS analysis; type: ADME, organism-based; parameters: route oral, dose 2.03 mg/kg, time 24 hrs; outline: as §1
[25] = Tmax in Sprague-Dawley rat plasma at 2.24 mg/kg, po administered as OPMS liquid formulation measured for 24 hrs by UPLC-MS/MS analysis; type: ADME, organism-based; outline: as §1
[26] = Dose normalized AUC(0 to 24 hrs) in Sprague-Dawley rat plasma at 2.03 mg/kg, po administered as LKT formulation measured for 24 hrs by UPLC-MS/MS analysis; type: ADME, organism-based; settings: in vivo
[27] = AUC(0 to 24 hrs) in Sprague-Dawley rat plasma at 2.24 mg/kg, po administered as OPMS liquid formulation measured for 24 hrs by UPLC-MS/MS analysis; type: ADME, organism-based; parameters: route oral, time 24 hrs, dose 2.24 mg/kg
[28] = Tmax in Sprague-Dawley rat plasma at 1.77 mg/kg, po administered as OPMS liquid formulation measured for 24 hrs by UPLC-MS/MS analysis; type: ADME, organism-based; outline: as §1
[29] = Cmax in Sprague-Dawley rat plasma at 1.77 mg/kg, po administered as OPMS liquid formulation measured for 24 hrs by UPLC-MS/MS analysis; type: ADME, organism-based; parameters: route oral, time 24 hrs, dose 1.77 mg/kg; outline: as §1
[30] = Plasma concentration in Sprague-Dawley rat at 1.1 mg/kg, po administered as LKT formulation measured within 1 hrs by UPLC-MS/MS analysis; type: ADME, organism-based; outline: as §1
[31] = Cmax in Sprague-Dawley rat plasma at 1.1 mg/kg, po administered as LKT formulation measured for 24 hrs by UPLC-MS/MS analysis; type: ADME, organism-based; parameters: route oral, dose 1.1 mg/kg, time 24 hrs; outline: as §1
[32] = Plasma concentration in Sprague-Dawley rat at 1.77 mg/kg, po administered as OPMS liquid formulation measured within 1 hrs by UPLC-MS/MS analysis; type: ADME, organism-based; outline: as §1
[33] = Tmax in Sprague-Dawley rat plasma at 1.1 mg/kg, po administered as LKT formulation measured for 24 hrs by UPLC-MS/MS analysis; type: ADME, organism-based; outline: as §1

CC[C@@H]1CN2CC[C@@]3(C(=O)Nc4cccc(O)c43)[C@H]2C[C@@H]1/C(=C\OC)C(=O)OC
Drug recovery [1]: > 80%
Drug recovery [2]: > 90%

CC[C@@H]1CN2CCc3c([nH]c4cccc(OC)c34)[C@@H]2C[C@@H]1/C(=C\OC)C(=O)OC
Drug metabolism [3]: 3.4%
Drug recovery [1]: > 80%
Drug metabolism [4]: 3.1%
Tmax [5]: 1.3 h
AUC(0-t) at 24 h [6]: 480 ng·h/mL
Cmax/dose [7]: 46.5 ng/mL
Cmax [8]: 112 ng/mL
AUC/dose [9]: 213.1 kg·ng·h/mL/mg
AUC(0-t) at 24 h [10]: 1310 ng·h/mL
Cmax/dose [11]: 11.7 kg·ng/mL/mg
AUC/dose [12]: 136.1 kg·ng·h/mL/mg
Ki [13]: 1100 nM
Drug recovery [2]: > 90%
Cmax/dose [14]: 11.1 kg·ng/mL/mg
Tmax [15]: 3.1 h
Cmax [16]: 63.8 ng/mL
AUC/dose [17]: 83.7 kg·ng·h/mL/mg

CC[C@@H]1CN2CC[C@@]3(C(=O)Nc4ccccc43)[C@@H]2C[C@@H]1/C(=C\OC)C(=O)OC [CORYNOXINE]
Drug recovery [1]: > 80%
Drug recovery [2]: > 90%

CC[C@@H]1CN2CCc3c([nH]c4cccc(OC)c34)[C@H]2C[C@@H]1/C(=C\OC)C(=O)OC
Drug recovery [1]: > 80%
AUC/dose [18]: 101.2 kg·ng·h/mL/mg
AUC(0-t) at 24 h [19]: 107 ng·h/mL
Cmax/dose [20]: 10.4 kg·ng/mL/mg
Cmax/dose [21]: 10.8 kg·ng/mL/mg
Cmax [22]: 23.8 ng/mL
Tmax [23]: 1.8 h
Cmax [24]: 21.1 ng/mL
Tmax [25]: 3.2 h
AUC/dose [26]: 52.9 kg·ng·h/mL/mg
AUC(0-t) at 24 h [27]: 223 ng·h/mL
Drug recovery [2]: > 90%

C=C[C@H]1CN2CCc3c([nH]c4cccc(OC)c34)[C@@H]2C[C@@H]1/C(=C\OC)C(=O)OC
Tmax [28]: 5 min
Drug recovery [1]: > 80%
Cmax [29]: 2 ng/mL
concentration at 1 h [30]: < 1 ng/mL
Cmax [31]: 5.3 ng/mL
concentration at 1 h [32]: < 1 ng/mL
Tmax [33]: 0.167 h
Drug recovery [2]: > 90%
